Assay results: ChEMBL document CHEMBL1157962, “Antifungal azaphilones from the fungus Chaetomium cupreum CC3003” (J Nat Prod, 2006)
Converted amounts (≈) assume the structure as drawn. The source made the active and inactive calls. The calls are words filed in the database; no cut-off is given here.

How the values were obtained:
Candida albicans = experiment: Antifungal activity against Candida albicans by XTT formazan assay; assay type: functional, organism-based
Method in brief: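 Clinical isolate of Candida albicans tested by a modified soluble formazan (XTT) method. Viable cells read as XTT formazan absorbance at 450 nm. IC50 taken in μg/mL.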

BC1 = experiment: Cytotoxicity against human BC1 cells; assay type: functional, cell-based
KB = experiment: Cytotoxicity against human KB cells; assay type: functional, cell-based
NCI-H178 = experiment: Cytotoxicity against human […] cells; assay type: functional, cell-based

| Compound | IC50 (Candida albicans) [mg/L] | Activity (BC1) | Activity (KB) | Activity (NCI-H178) |
| --- | --- | --- | --- | --- |
| CC[C@H](C)/C=C(C)/C=C/C1=CC2=CC3=C(C(C)=O)C(=O)O[C@@]3(C)C(=O)C2=CO1 | 24.3 (≈ 63.9 µM) | inactive | inactive | inactive |
| CC[C@H](C)/C=C(C)/C=C/C1=CC2=CC3=C(C(C)=O)C(=O)O[C@@]3(C)[C@H](O)C2=CO1 [ROTIORINOL A] | 10.5 (≈ 27.5 µM) | inactive | inactive | inactive |
| CC(=O)C1=C2C=C3C=C(/C=C/C(C)=C/[C@@H](C)CCO)OC=C3[C@@H](O)[C@]2(C)OC1=O [ROTIORINOL C] | 16.7 (≈ 41.9 µM) | inactive | inactive | inactive |
| CC[C@H](C)/C=C(C)/C=C/C1=CC2=C(Cl)C(=O)[C@@]3(C)OC(=O)C(C(C)=O)=C3C2=CO1 [RUBROROTIORIN] | 0.6 (≈ 1.45 µM) | inactive | inactive | inactive |
